Columns and labels:
[1] = target: T1, Broad substrate specificity ATP-binding cassette transporter ABCG2 (Homo sapiens, UniProt Q9UNQ0); test: Binding affinity to ABCG2 (unknown origin) expressed in HEK293 cells assessed as modulation of 5D3 binding at 2 uM after 45 mins by flow cytometric analysis relative to Ko143; format: cell-based; details: hek293, 0.75 h
T1 sequence (Q9UNQ0 whole entry): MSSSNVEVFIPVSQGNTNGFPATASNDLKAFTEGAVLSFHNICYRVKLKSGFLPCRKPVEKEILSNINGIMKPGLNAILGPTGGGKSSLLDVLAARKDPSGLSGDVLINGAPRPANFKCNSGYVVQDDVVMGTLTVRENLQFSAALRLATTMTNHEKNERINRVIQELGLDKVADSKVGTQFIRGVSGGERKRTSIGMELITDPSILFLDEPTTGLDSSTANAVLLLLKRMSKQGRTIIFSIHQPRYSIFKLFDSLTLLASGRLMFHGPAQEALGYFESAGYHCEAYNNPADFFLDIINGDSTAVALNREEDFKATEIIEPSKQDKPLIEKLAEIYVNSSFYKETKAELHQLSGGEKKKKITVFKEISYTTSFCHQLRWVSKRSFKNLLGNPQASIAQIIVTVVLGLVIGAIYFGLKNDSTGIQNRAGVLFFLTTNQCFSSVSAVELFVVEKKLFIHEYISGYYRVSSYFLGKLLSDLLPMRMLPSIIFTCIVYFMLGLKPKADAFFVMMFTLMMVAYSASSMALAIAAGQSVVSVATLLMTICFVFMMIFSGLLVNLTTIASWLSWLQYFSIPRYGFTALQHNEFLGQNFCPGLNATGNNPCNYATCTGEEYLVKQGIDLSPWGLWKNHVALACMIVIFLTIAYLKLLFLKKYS
Summary of the method: (§1)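 5D3 shift assay on ABCG2-transfected HEK293 cells (0.5 × 10^6 cells/tube) in PBS with 0.5% BSA. Compound at 2 or 5 μM plus 5D3 anti-ABCG2 antibody or isotype control (1 μg/mL), 45 min at 37 °C. Anti-mouse Alexa Fluor 488 secondary (3 μg/mL), 30 min at 37 °C. Binding read by flow cytometry, expressed relative to 2 μM Ko143 (100%). Mean ± SD of ≥3 independent experiments.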

[2] = target: T1, Broad substrate specificity ATP-binding cassette transporter ABCG2; test: Inhibition of human ABCG2 ATPase activity expressed in Sf9 insect cell membranes at 2 uM after 30 mins by colorimetric analysis relative to basal control in presence of sodium orthovanadate; details: sf9, 0.5 h
Summary of the method: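 Basal vanadate-sensitive ATPase assay on cholesterol-loaded membranes from human ABCG2-expressing Sf9 cells (0.5 mg/mL; 10 μg/sample). Buffer: 50 mM Tris-HCl, 50 mM NaCl, pH 8.0, with azide, ouabain, DTT and EGTA, ± 0.33 mM orthovanadate. Compound at 2 μM, or substrates nilotinib 0.1 μM, quercetin 2 μM, prazosin 20 μM. ATP-Mg 3.9 mM, 30 min at 37 °C. Phosphate read by molybdate/ascorbate at 880 nm.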

[3] = target: T1, Broad substrate specificity ATP-binding cassette transporter ABCG2; test: Binding affinity to ABCG2 (unknown origin) expressed in HEK293 cells assessed as modulation of 5D3 binding at 5 uM after 45 mins by flow cytometric analysis relative to Ko143; format: cell-based; details: hek293, 0.75 h; summary of the method: as §1
[4] = target: T2, ABCG2 (Homo sapiens, UniProt Q9UNQ0); test: Inhibition of ABCG2 (unknown origin)-mediated mitoxantrone efflux expressed in HEK293 cells at 5 to 10 uM after 30 mins by flow cytometric analysis relative to control; format: cell-based; details: HEK293 cells expressing ABCG2, probe mitoxantrone, read-out: Imax
T2 sequence (Q9UNQ0 whole entry): T1 sequence (Q9UNQ0 whole entry)

[5] = target: T1, Broad substrate specificity ATP-binding cassette transporter ABCG2; test: Inhibition of human ABCG2 expressed in Sf9 insect cell membranes assessed as inhibition of quercetin-stimulated ATPase activity after 30 mins by colorimetric analysis in presence of sodium orthovanadate; details: for inhibition (INH): human, sf9, 0.5 h
Summary of the method: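 Quercetin (2 μM)-stimulated vanadate-sensitive ATPase assay on cholesterol-loaded ABCG2 Sf9 membranes (10 μg/sample) in Tris/NaCl buffer, pH 8.0. Compound at 0.01, 0.03, 0.5 and 2 μM. ATP-Mg 3.9 mM, 30 min at 37 °C. Released phosphate read colorimetrically at 880 nm. IC50 estimated as 50% inhibition of initial activity; three independent experiments.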

[6] = target: T1, Broad substrate specificity ATP-binding cassette transporter ABCG2; test: Inhibition of ABCG2 (unknown origin)-mediated mitoxantrone efflux expressed in HEK293 cells after 30 mins by flow cytometric analysis; format: cell-based
[7] = target: T1, Broad substrate specificity ATP-binding cassette transporter ABCG2; test: Inhibition of ABCG2-mediated mitoxantrone efflux in mitoxantrone-selected human H460 cells after 30 mins by flow cytometric analysis; format: cell-based
[8] = target: T2, ABCG2; test: Inhibition of ABCG2-mediated mitoxantrone efflux in mitoxantrone-selected human H460 cells at 5 to 10 uM after 30 mins by flow cytometric analysis relative to control; format: cell-based; details: probe mitoxantrone, read-out: Imax
[9] = target: ATP-dependent translocase ABCB1 (Homo sapiens, UniProt P08183); test: Inhibition of ABCB1 (unknown origin)-mediated rhodamine 123 efflux expressed in mouse NIH/3T3 cells at 5 uM after 30 mins by flow cytometric analysis; format: cell-based; details: nih/3t3, 0.5 h
Chain of ATP-dependent translocase ABCB1 (P08183 whole entry): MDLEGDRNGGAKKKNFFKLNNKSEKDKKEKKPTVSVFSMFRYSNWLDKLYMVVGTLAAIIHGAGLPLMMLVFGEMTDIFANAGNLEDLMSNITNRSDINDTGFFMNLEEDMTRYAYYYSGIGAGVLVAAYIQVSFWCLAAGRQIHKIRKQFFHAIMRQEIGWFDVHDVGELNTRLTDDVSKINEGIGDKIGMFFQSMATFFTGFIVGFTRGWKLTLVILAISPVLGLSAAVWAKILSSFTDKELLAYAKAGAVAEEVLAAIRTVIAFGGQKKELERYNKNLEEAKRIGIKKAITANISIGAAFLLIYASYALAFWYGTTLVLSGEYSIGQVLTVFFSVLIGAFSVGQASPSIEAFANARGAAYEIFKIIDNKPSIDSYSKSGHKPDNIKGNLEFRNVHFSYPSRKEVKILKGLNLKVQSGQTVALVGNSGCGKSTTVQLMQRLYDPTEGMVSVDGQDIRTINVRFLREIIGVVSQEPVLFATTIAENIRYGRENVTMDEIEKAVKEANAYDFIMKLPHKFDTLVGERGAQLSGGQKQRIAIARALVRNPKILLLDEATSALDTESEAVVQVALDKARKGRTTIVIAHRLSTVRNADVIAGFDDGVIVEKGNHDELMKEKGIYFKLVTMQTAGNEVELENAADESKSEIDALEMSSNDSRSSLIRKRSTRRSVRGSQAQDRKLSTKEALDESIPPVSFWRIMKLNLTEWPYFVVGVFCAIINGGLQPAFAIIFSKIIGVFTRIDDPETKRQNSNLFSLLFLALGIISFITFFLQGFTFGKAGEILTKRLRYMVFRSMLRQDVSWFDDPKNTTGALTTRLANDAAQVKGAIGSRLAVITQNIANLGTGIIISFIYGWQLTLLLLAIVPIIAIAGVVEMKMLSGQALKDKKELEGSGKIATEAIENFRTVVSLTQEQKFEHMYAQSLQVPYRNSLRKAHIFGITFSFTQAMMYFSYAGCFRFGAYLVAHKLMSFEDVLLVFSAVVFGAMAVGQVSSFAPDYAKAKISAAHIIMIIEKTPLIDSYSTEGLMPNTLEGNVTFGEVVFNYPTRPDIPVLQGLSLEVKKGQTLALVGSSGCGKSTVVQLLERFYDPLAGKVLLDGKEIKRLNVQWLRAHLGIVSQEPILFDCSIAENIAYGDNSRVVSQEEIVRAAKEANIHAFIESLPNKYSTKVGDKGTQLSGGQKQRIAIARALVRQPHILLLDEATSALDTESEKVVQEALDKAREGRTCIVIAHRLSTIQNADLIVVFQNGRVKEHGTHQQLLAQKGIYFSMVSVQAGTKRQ

[10] = target: T2, ABCG2; test: Inhibition of ABCG2 (unknown origin)-mediated pheophorbide A efflux expressed in HEK293 cells at 1 to 5 uM after 30 mins by flow cytometric analysis relative to control; format: cell-based; details: HEK293 cells expressing ABCG2, probe pheophorbide A, read-out: Imax
Summary of the method: (§2)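 Cells seeded at 1.5 × 10^5 cells/well and grown 48 h were exposed to BODIPY-prazosin (0.2 μM) or pheophorbide A (2 μM) for 30 min at 37 °C with or without compound. After washing and trypsinization, intracellular fluorescence was read by flow cytometry (FL4, ≥10 000 events). Percent inhibition = (C−M)/(Cev−M)×100, where Cev is from ABCG2-negative control cells.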

[11] = target: T1, Broad substrate specificity ATP-binding cassette transporter ABCG2; test: Inhibition of ABCG2 (unknown origin)-mediated BODIPY-prazosin efflux expressed in HEK293 cells at 1 to 5 uM after 30 mins by flow cytometric analysis; format: cell-based; details: hek293, 0.5 h; summary of the method: as §2
[12] = target: Multidrug resistance-associated protein 1 (Homo sapiens, UniProt P33527); test: Inhibition of ABCC1 (unknown origin)-mediated calcein-AM efflux expressed in HEK293 cells at 5 uM after 30 mins by flow cytometric analysis; format: cell-based; details: hek293, 0.5 h
Chain of Multidrug resistance-associated protein 1 (P33527 whole entry): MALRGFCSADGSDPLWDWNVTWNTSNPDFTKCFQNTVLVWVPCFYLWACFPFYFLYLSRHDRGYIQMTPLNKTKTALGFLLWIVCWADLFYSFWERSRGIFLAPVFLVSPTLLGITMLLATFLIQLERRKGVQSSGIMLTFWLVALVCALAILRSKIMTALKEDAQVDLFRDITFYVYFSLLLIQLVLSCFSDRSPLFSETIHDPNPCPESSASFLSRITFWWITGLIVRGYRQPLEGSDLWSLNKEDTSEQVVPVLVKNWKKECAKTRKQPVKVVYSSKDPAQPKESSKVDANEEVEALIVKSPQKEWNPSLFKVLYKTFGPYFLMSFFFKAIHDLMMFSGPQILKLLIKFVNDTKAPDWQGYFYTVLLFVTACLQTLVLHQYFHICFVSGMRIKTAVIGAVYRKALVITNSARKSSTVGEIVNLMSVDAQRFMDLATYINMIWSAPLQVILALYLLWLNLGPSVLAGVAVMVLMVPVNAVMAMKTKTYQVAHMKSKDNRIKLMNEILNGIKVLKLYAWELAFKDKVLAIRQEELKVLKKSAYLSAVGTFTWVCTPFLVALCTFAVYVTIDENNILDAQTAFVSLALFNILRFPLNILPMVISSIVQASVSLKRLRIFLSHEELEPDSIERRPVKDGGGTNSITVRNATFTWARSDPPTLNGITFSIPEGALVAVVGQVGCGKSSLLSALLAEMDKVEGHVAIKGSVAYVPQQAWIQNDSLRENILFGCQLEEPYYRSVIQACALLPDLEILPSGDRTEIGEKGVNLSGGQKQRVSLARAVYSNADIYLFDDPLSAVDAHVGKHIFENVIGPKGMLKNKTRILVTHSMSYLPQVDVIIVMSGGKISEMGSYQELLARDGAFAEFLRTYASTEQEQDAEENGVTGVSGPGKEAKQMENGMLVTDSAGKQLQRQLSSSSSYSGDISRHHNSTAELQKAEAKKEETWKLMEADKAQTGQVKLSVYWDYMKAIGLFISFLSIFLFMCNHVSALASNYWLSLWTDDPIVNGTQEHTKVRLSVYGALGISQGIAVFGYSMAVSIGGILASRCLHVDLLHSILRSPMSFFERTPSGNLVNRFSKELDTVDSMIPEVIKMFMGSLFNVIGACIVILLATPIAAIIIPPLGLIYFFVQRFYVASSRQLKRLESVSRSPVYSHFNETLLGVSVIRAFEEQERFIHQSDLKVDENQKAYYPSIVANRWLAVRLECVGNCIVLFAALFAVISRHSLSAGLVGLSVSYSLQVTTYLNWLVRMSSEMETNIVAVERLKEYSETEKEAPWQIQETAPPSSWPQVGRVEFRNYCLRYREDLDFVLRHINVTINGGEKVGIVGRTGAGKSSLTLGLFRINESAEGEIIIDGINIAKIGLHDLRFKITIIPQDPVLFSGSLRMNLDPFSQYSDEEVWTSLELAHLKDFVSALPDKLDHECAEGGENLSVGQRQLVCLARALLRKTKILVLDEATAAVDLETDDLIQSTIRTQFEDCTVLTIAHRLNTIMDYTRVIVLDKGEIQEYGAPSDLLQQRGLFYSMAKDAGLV

[13] = target: T1, Broad substrate specificity ATP-binding cassette transporter ABCG2; test: Stimulation of human ABCG2 ATPase activity expressed in Sf9 insect cell membranes at 2 uM after 30 mins by colorimetric analysis relative to basal control in presence of sodium orthovanadate; details: sf9, 0.5 h

Row | Compound | Activity [1] [%] | inhibition (INH) [2] | Activity [3] [%] | Emax at 0.5 h [4] [%] | IC50 [5] [nM] | inhibition (INH) [5] | EC50 [6] [nM] | EC50 [7] [nM] | Emax at 0.5 h [8] [%] | inhibition (INH) [9] | Emax at 0.5 h [10] [%] | inhibition (INH) [11] | inhibition (INH) [12] | fold change (FC) [13]
1 | O=C(NCc1cn(Cc2ccccc2)nn1)c1cc(=O)c2c(OCc3ccc(Br)cc3)cccc2o1 | 74.3 | Not Active | 95.4 | 78 | 430 | Dose-dependent effect | 1520 | 500 | 76 | – | – | – | – | –
2 | O=C(NCc1cn(CCc2c[nH]c3ccccc23)nn1)c1cc(=O)c2c(OCc3ccc(Br)cc3)cccc2o1 | 93.1 | Active | 105.2 | 87 | 250 | Dose-dependent effect | 490 | 460 | 86 | – | – | – | – | –
3 | COc1ccc2[nH]cc(CCN(C)C(=O)c3cc(=O)c4c(OCc5ccc(Br)cc5)cccc4o3)c2c1 | 82.8 | Active | 97.4 | 101 | > 2000 | Dose-dependent effect | 960 | 530 | 96 | Not Active | 80 | Active | Not Active | –
4 | COc1ccc2[nH]cc(CCNC(=O)c3cc(=O)c4cc(OCc5ccc(Br)cc5)ccc4o3)c2c1 | 93.3 | Not Active | 99.9 | 108 | 530 | Dose-dependent effect | 290 | 100 | 109 | Not Active | 80 | Active | Not Active | –
5 | O=c1c(O)c(-c2ccc(O)c(O)c2)oc2cc(O)cc(O)c12 [QUERCETIN] | – | – | – | – | – | – | – | – | – | – | – | – | – | 4.1
6 | CN(CCc1c[nH]c2ccccc12)C(=O)c1cc(=O)c2c(OCc3ccc(Br)cc3)cccc2o1 | 74.6 | Active | 95.9 | 105 | > 2000 | Dose-dependent effect | 1110 | 570 | 89 | Not Active | 80 | Active | Not Active | –
7 | CN(CCc1cn(C)c2ccccc12)C(=O)c1cc(=O)c2cc(OCc3ccc(Br)cc3)ccc2o1 | 40.9 | Not Active | 72.1 | 50 | > 2000 | Dose-dependent effect | 2060 | 2150 | 61 | – | – | – | – | –
8 | COc1ccc2[nH]cc(CCN(C)Cc3cc(=O)c4c(OCc5ccc(Br)cc5)cccc4o3)c2c1 | 82.3 | Active | 102.5 | 75 | 820 | Dose-dependent effect | 1130 | 600 | 106 | – | – | – | – | –
9 | COc1ccc2[nH]cc(CCNC(=O)c3cc(=O)c4c(OCc5ccc(Br)cc5)cccc4o3)c2c1 | 100.5 | Active | 103.5 | 98 | 380 | Dose-dependent effect | 130 | 50 | 107 | Not Active | 80 | Active | Not Active | –
10 | CN(CCc1c[nH]c2ccccc12)C(=O)c1cc(=O)c2cc(OCc3ccc(Br)cc3)ccc2o1 | 47.6 | Not Active | 79.4 | 54 | > 2000 | Dose-dependent effect | 2580 | 1670 | 50 | – | – | – | – | –
11 | O=C(NCc1cn(Cc2ccc(Br)cc2)nn1)c1cc(=O)c2c(OCc3ccc(Br)cc3)cccc2o1 | 78.7 | Not Active | 91.8 | 95 | 930 | Dose-dependent effect | 570 | 710 | 76 | – | – | – | – | –
12 | CN(CCc1c[nH]c2ccccc12)Cc1cc(=O)c2c(OCc3ccc(Br)cc3)cccc2o1.Cl | 57.4 | Active | 95.4 | 46 | > 2000 | Dose-dependent effect | 1770 | 1110 | 104 | – | – | – | – | –
13 | COc1ccc2[nH]cc(CCNC(=O)c3cc(=O)c4ccc(OCc5ccc(Br)cc5)cc4o3)c2c1 | 64.6 | – | 90.1 | 80 | 10 | Dose-dependent effect | 1270 | 1540 | 93 | – | – | – | – | 2.1
14 | CN(CCc1cn(C)c2ccccc12)C(=O)c1cc(=O)c2c(OCc3ccc(Br)cc3)cccc2o1 | 76.4 | Active | 98.9 | 88 | > 2000 | Dose-dependent effect | 1000 | 500 | 84 | Not Active | 80 | Active | Not Active | –

— ChEMBL document CHEMBL3108696, “Structure-activity relationships of chromone derivatives toward the mechanism of interaction with and inhibition of breast cancer resistance protein ABCG2” (J Med Chem, 2013)
